Assay [1] relates to K562. Description: Compound was tested for its influence on the IMP (Inosine 5`-monophosphate) ribonucleotide level in K562 cells. The class given is functional, Homo sapiens. The essentials: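 K562 cells (1 × 10⁷) given 10 µM agent or saline for 2 h at 37 °C, washed in cold saline, extracted with cold 10% trichloroacetic acid, neutralized with 0.5 M tri-n-octylamine in freon; IMP measured by strong anion-exchange HPLC, reported as percent of saline control (control in nmol/g).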

In assay [2] the test system is MOLT-4. Put plainly: (§1) Compound was tested for antiproliferative activity against MOLT-4, human acute T-lymphoblastic leukemia. The class given is functional, cell-based. In short, it runs like this:
(§2)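 Exponentially growing cells were seeded at 1 × 10⁵ cells/mL in growth medium and exposed to various compound concentrations for 96 h at 37 °C. Viability was read by MTT. Growth at each concentration was taken as % of untreated controls, and IC50 (concentration reducing viability by 50%) was derived by linear regression.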

The target of assay [3] is T1, Inosine-5'-monophosphate dehydrogenase (IMPDH) (Homo sapiens) (UniProt P20839+P12268). Description: (§3) Compound was tested for its inhibition against IMPDH from human myelogenous leukemia in K562 cells. To be noted: concentration not given here. In kind it is functional, cell-based. The essentials: (§4)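 Log-phase K562 cells (1 × 10⁶ cells/mL) were given 10 µM agent or saline for 2 h at 37 °C. They were then washed and lysed in Tris-HCl pH 7.4/NaCl/MgCl₂/0.5% NP-40/aprotinin, and the 13000g supernatant served as enzyme. The reaction ran 30 min at 37 °C, stopped by heating at 95 °C for 1 min. Radioactivity was trapped in KOH and counted by scintillation, giving nmol XMP/mg protein/h and % inhibition against saline.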

Assay [4] deals with K562. Description: Compound was tested for its influence on the GTP (guanosine triphosphate) ribonucleotide level in K562 cells. The class given is functional, Homo sapiens. In short, it runs like this:
(§5)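 K562 cells in culture (1 × 10⁷) were incubated with 10 µM agent or saline for 2 h at 37 °C, then washed with cold saline. Extraction used cold 10% trichloroacetic acid, followed by neutralisation with 0.5 M tri-n-octylamine in freon. Nucleotides were measured by HPLC on a strong anion-exchange (SAX) column, with levels in nmol/g and % of saline control.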

The test system of assay [5] is CCRF-CEM. Put plainly: (§6) Compound was tested for antiproliferative activity against CCRF-CEM, human acute T-lymphoblastic leukemia. The class given is functional, cell-based. In short, it runs like this: as §2
Another assay concerns ACHN. Description: Compound was tested for antiproliferative activity against ACHN, human renal adenocarcinoma. In kind it is functional, cell-based. In short, it runs like this:
(§7)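 Exponentially growing solid-tumour-derived cells were seeded at 5 × 10⁴ cells/mL and left to adhere for 16 h before drug addition, across a range of concentrations. Growth was expressed as % of untreated controls, and IC50 (concentration reducing cell viability by 50%) was obtained by linear regression.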

The test system of another assay is HT-29. Put plainly: Compound was tested for antiproliferative activity against HT29, human colon adenocarcinoma. In kind it is functional, cell-based. The essentials:
as §7

In assay [6] the test system is K562. Description: Compound was tested for its influence on the GMP (guanosine monophosphate) ribonucleotide level in K562 cells. The class given is functional, Homo sapiens. In short, it runs like this:
as §5

The test system of the next assay is HeLa. Description: Compound was tested for antiproliferative activity against HeLa, human cervix carcinoma. The class given is functional, cell-based. In short, it runs like this: as §7
Assay [7] concerns CHO-K1. Put plainly: Compound was tested for antiproliferative activity against CHO-K1, Chinese hamster ovary. In kind it is functional, cell-based. Conditions: Cricetulus griseus. In short, it runs like this: as §7
A further assay has as its system WIL2-NS. Description: Compound was tested for antiproliferative activity against Wil2-NS, human splenic lymphoblastoid cells. In kind it is functional, cell-based. The essentials: as §2
The test system of assay [8] is CCRF-SB. Put plainly: (§8) Compound was tested for antiproliferative activity against CCRF-SB, human acute B-lymphoblastic leukemia. In kind it is functional, cell-based. The essentials: as §2
In assay [9] the test system is K562. Put plainly: Compound was tested for its influence on the GDP (guanosine diphosphate) ribonucleotide level in K562 cells. In kind it is functional, Homo sapiens. The essentials: as §5
In assay [10] the test system is L1210. Put plainly: (§9) Compound was tested for antiproliferative activity against L1210, murine lymphocytic leukemia. The class given is functional, cell-based. Conditions: Mus musculus. The essentials: as §2
A further assay relates to 5637. Put plainly: Compound was tested for antiproliferative activity against 5637, human bladder carcinoma cell line. The class given is functional, cell-based. In short, it runs like this:
as §7

Assay [11] deals with K562. Put plainly: (§10) Compound was tested for antiproliferative activity against K562, human erythroid leukemia. In kind it is functional, cell-based. In short, it runs like this:
as §2

The target of assay [12] is T1, Inosine-5'-monophosphate dehydrogenase (IMPDH) (Homo sapiens). Description: Compound was tested for its effect on IMPDH (Inosine 5`-monophosphate dehydrogenase) activity in K562 cells. In kind it is functional, cell-based. Conditions: scale: (nM of XMP formed) hr-1. The essentials:
as §4

For another assay, the system named is Raji. Put plainly: Compound was tested for antiproliferative activity against Raji, human Burkitt lymphoma. The class given is functional, cell-based. The essentials:
as §2

Assay [13] deals with MOLT-4. Described as §1. In kind it is functional, cell-based. The essentials:
(§11)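 Suspension leukemia/lymphoma cells in exponential growth resuspended at 1 × 10⁵ cells/mL in growth medium with various compound concentrations; viability read by MTT after 96 h at 37 °C. Growth given as percentage of untreated controls; IC50 (concentration reducing viability 50%) from linear regression.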
The source holds these as a separate data set.

The target of assay [14] is T1, Inosine-5'-monophosphate dehydrogenase (IMPDH) (Homo sapiens). Description: Compound was tested for its effect on IMPDH (Inosine 5`-monophosphate dehydrogenase) activity of K562 cells in culture. The class given is functional, cell-based. To be noted: scale: (nM of XMP formed) hr-1.
The subject of assay [15] is K562. Described as §10. The class given is functional, cell-based. In short, it runs like this: as §11
This is another data set of the same source.

Assay [16] relates to L1210. The description is as §9. In kind it is functional, cell-based. Conditions: Mus musculus. The essentials: as §11
This is another data set of the same source.

Assay [17] deals with CCRF-SB. The assay is described as §8. The class given is functional, cell-based. The essentials:
as §11
This is another data set of the same source.

The target of assay [18] is T1, Inosine-5'-monophosphate dehydrogenase (IMPDH) (Homo sapiens). Description: Compound was tested for its inhibition against IMPDH from human myelogenous leukemia K562 cells in culture. The class given is functional, cell-based. Conditions: concentration not given here.
Assay [19] concerns CCRF-CEM. The assay is described as §6. In kind it is functional, cell-based. The essentials: as §11
The source holds these as a separate data set.

Assay [20] relates to CHO-K1. Put plainly: Compound was tested for antiproliferative activity against CHO-K1, Chinese hamster ovary cells. In kind it is functional, cell-based. To be noted: Cricetulus griseus. In short, it runs like this:
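Solid tumor-derived adherent cells seeded at 5 × 10⁴ cells/mL in exponential growth, allowed 16 h to attach before drug addition; viability by MTT method. Growth expressed as percent of untreated controls, IC50 obtained by linear regression.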

Assay [21] addresses T1, Inosine-5'-monophosphate dehydrogenase (IMPDH) (Homo sapiens). Description: Compound was tested for its effect on IMPDH (Inosine 5`-monophosphate dehydrogenase) activity in K562 cells in culture. To be noted: scale: (nM of XMP formed) hr-1. The class given is functional, cell-based.
For assay [22] the target is unchanged. The description is as §3. In kind it is functional, cell-based. To be noted: concentration not given here. The source holds these as a separate data set.
In assay [23] the test system is K562. Description: Compound was tested for its influence on the IMP (Inosine 5`-monophosphate) ribonucleotide level of K562 cells in culture. In kind it is functional, Homo sapiens. The essentials: as §5

T1 sequence (P20839 whole entry, looked up, other chains not shown): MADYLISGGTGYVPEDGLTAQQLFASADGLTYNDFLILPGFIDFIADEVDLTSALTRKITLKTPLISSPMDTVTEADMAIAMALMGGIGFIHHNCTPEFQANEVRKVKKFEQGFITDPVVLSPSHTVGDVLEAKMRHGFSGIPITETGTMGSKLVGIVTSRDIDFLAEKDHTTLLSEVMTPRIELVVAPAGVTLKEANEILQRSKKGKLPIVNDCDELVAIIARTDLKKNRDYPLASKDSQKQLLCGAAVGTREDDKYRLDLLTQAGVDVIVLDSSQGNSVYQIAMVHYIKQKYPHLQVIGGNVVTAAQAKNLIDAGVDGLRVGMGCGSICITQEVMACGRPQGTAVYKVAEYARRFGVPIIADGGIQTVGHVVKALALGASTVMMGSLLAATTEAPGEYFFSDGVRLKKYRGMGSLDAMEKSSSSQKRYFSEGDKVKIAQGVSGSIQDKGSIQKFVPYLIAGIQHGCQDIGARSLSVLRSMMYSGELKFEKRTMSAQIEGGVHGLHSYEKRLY

One may read the IC50 as the concentration that gives 50% inhibition. What is called inhibition is the share of the control response that was lost under treatment. On to `NC(=O)c1c[se]c([C@@H]2O[C@H](CO)[C@@H](O)[C@H]2O)c1`, for which the Control in the assay on K562 [1] was 1464%; in the assay with K562 [4], 42%; with K562 [6], 0%; in the assay on K562 [9], 61%. Moreover, the IC50 in the assay with MOLT-4 [2] is 0.3 µM; in the assay on CCRF-CEM [5], 0.3 µM; in the assay on ACHN, 9.9 µM; in the assay on HT-29, 3.5 µM; in the assay on HeLa it was 6.4 µM; in the assay with CHO-K1 [7], 2.9 µM. Further, the IC50 in the assay with WIL2-NS stood at 0.7 µM; in the assay with CCRF-SB [8] it was 0.9 µM; in the assay on L1210 [10], 0.3 µM; with 5637, 1.2 µM; in the assay on K562 [11], 0.45 µM; in the assay with Raji, 0.9 µM. In [3], the inhibition turned out to be 76%. In [12], this compound had an IMPDH activity of 1.06.
For `NC(=O)c1csc([C@@H]2O[C@H](CO)[C@@H](O)[C@H]2O)n1` [TIAZOFURIN], the Control in the assay on K562 [1] came out at 1033%; in the assay on K562 [4], 55%; in the assay on K562 [6], 0%; in the assay on K562 [9] it was 89%. Moreover, the IC50 in the assay on MOLT-4 [13] is 5.2 µM; in the assay with ACHN it was more than 100 µM; with HT-29 it was 100 µM; in the assay with K562 [15], 2.5 µM; in the assay with HeLa, 100 µM; in the assay on L1210 [16] it was 2.9 µM. Besides, the IC50 in the assay on WIL2-NS amounted to 5.7 µM; in the assay with CCRF-SB [17] it was 7.5 µM; in the assay on 5637, 24 µM; with Raji, 8.2 µM; with CCRF-CEM [19] it was 10 µM; in the assay with CHO-K1 [20], 6.4 µM. Moreover, the IMPDH activity in assay [14] was 2.07. This compound also had an inhibition in [18] of 59%.
Regarding `NC(=O)c1csc([C@@H]2O[C@H](CO)[C@@H](O)[C@H]2O)c1`, the Control in the assay with K562 [1] was found to be 703%; in the assay on K562 [4], 60%; with K562 [6], 0%; in the assay with K562 [9], 66%. Besides, the IC50 in the assay with MOLT-4 [13] came out at 2.9 µM; in the assay with ACHN it was 79 µM; in the assay with HT-29, 40 µM; in the assay on HeLa, 90 µM; in the assay on L1210 [16], 1.7 µM; with WIL2-NS, 5.8 µM. Also, the IC50 in the assay with CCRF-SB [8] amounted to 6.4 µM; with 5637, 17 µM; with K562 [11], 2.3 µM; with Raji, 8.7 µM; in the assay with CCRF-CEM [19] it was 3.5 µM; in the assay with CHO-K1 [20], 55 µM. For the same compound, in assay [21], the IMPDH activity was found to be 2.62. This compound came in with an inhibition in assay [22] of 52%.
With `NC(=O)c1c[se]c([C@@H]2O[C@H](CO)[C@@H](O)[C@H]2O)n1`, the IC50 in the assay on MOLT-4 [2] amounted to 0.6 µM; in the assay on CCRF-CEM [5], 1.2 µM; with ACHN, 13.8 µM; with HT-29, 7.7 µM; with HeLa it was 7.9 µM; in the assay with CHO-K1 [7] it was 0.6 µM. The IC50 is 1.2 µM with WIL2-NS; 1.5 µM with CCRF-SB [8]; 0.5 µM with L1210 [10]; 2.3 µM in the assay with 5637; 0.5 µM in the assay with K562 [11]; 1.6 µM in the assay on Raji. Moreover, in assay [3], the inhibition was found to be 80%. Also, the Control is recorded as 50% in the assay on K562 [4], 0% with K562 [6], 59% in the assay with K562 [9] and 1043% in the assay with K562 [23]. The compound also returned an IMPDH activity in assay [12] of 1.01.

For the origin of these results see ChEMBL document CHEMBL1130047, “Synthesis, structure, and antiproliferative activity of selenophenfurin, an inosine 5'-monophosphate dehydrogenase inhibitor analogue of selenazofurin” (J Med Chem, 1997).
